Data published in ChEMBL document CHEMBL1165969, “Synthesis and cytotoxicity of novel indirubin-5-carboxamides” (Bioorg Med Chem, 2010).

Columns and labels:
[1] = target: Aurora kinase B (Homo sapiens) (UniProt Q96GD4); test: Inhibition of Aurora B assessed as residual activity at 10 uM after 80 mins by microplate scintillation counting
[2] = target: T1, Cyclin-dependent kinase 4/cyclin D1 (Homo sapiens) (UniProt P11802+P24385); test: Inhibition of CDK4/Cyclin D1 assessed as residual activity at 10 uM after 80 mins by microplate scintillation counting; assay type: protein-complex assay
[3] = target: Ribosomal protein S6 kinase beta-1 (Homo sapiens) (UniProt P23443); test: Inhibition of p70S6K1 assessed as residual activity at 10 uM after 80 mins by microplate scintillation counting
How it was run: (§1)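 Kinase profiling was outsourced to a contract laboratory as a panel of 30 protein kinases. Each compound was tested at two concentrations, and residual kinase activity was recorded.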

[4] = target: Proto-oncogene tyrosine-protein kinase receptor Ret (Homo sapiens) (UniProt P07949); test: Inhibition of RET assessed as residual activity at 1 uM after 80 mins by microplate scintillation counting; how it was run: as §1
[5] = target: Receptor tyrosine-protein kinase erbB-2 (Homo sapiens) (UniProt P04626); test: Inhibition of ERBB2 assessed as residual activity at 1 uM after 80 mins by microplate scintillation counting
[6] = target: Mast/stem cell growth factor receptor Kit (Homo sapiens) (UniProt P10721); test: Inhibition of KIT assessed as residual activity at 1 uM after 80 mins by microplate scintillation counting
[7] = target: Tyrosine-protein kinase Fgr (Homo sapiens) (UniProt P09769); test: Inhibition of FGR assessed as residual activity at 10 uM after 80 mins by microplate scintillation counting
[8] = target: T2, Glycogen synthase kinase-3 beta (Homo sapiens, UniProt P49841); test: Inhibition of GSK3-beta assessed as residual activity at 1 uM after 80 mins by microplate scintillation counting
[9] = target: Cyclin-dependent kinase 2/cyclin A (Homo sapiens) (UniProt P24941+P20248+P78396); test: Inhibition of CDK2/Cyclin A assessed as residual activity at 10 uM after 80 mins by microplate scintillation counting; assay type: protein-complex assay
[10] = target: Proto-oncogene tyrosine-protein kinase Src (Homo sapiens) (UniProt P12931); test: Inhibition of SRC assessed as residual activity at 10 uM after 80 mins by microplate scintillation counting; how it was run: as §1
[11] = target: Vascular endothelial growth factor receptor 3 (Homo sapiens) (UniProt P35916); test: Inhibition of VEGFR3 assessed as residual activity at 10 uM after 80 mins by microplate scintillation counting; how it was run: as §1
[12] = target: Receptor-type tyrosine-protein kinase FLT3 (Homo sapiens) (UniProt P36888); test: Inhibition of FLT3 assessed as residual activity at 10 uM after 80 mins by microplate scintillation counting
[13] = target: T3, Cyclin-dependent kinase 2/cyclin E1 (Homo sapiens) (UniProt P24864+P24941); test: Inhibition of CDK2/Cyclin E assessed as residual activity at 10 uM after 80 mins by microplate scintillation counting; assay type: protein-complex assay
[14] = target: T2, Glycogen synthase kinase-3 beta; test: Inhibition of GSK3-beta assessed as residual activity at 10 uM after 80 mins by microplate scintillation counting
[15] = target: RAF proto-oncogene serine/threonine-protein kinase (Homo sapiens) (UniProt P04049); test: Inhibition of RAF1 assessed as residual activity at 10 uM after 80 mins by microplate scintillation counting; how it was run: as §1
[16] = target: Muscle, skeletal receptor tyrosine-protein kinase (Homo sapiens) (UniProt O15146); test: Inhibition of MUSK assessed as residual activity at 10 uM after 80 mins by microplate scintillation counting
[17] = target: T4, Cyclin-dependent kinase 5/CDK5 activator 1 (Homo sapiens) (UniProt Q00535+Q15078); test: Inhibition of CDK5/p35 assessed as residual activity at 10 uM after 80 mins by microplate scintillation counting; assay type: protein-complex assay
[18] = target: Receptor tyrosine-protein kinase erbB-2 (Homo sapiens) (UniProt P04626); test: Inhibition of ERBB2 assessed as residual activity at 10 uM after 80 mins by microplate scintillation counting
[19] = target: Vascular endothelial growth factor receptor 3 (Homo sapiens) (UniProt P35916); test: Inhibition of VEGFR3 assessed as residual activity at 1 uM after 80 mins by microplate scintillation counting; how it was run: as §1
[20] = target: Tyrosine-protein kinase ABL1 (Homo sapiens) (UniProt P00519); test: Inhibition of ABL1 assessed as residual activity at 10 uM after 80 mins by microplate scintillation counting
[21] = target: Fibroblast growth factor receptor 1 (Homo sapiens) (UniProt P11362); test: Inhibition of FGFR1 assessed as residual activity at 1 uM after 80 mins by microplate scintillation counting
[22] = target: Epidermal growth factor receptor (Homo sapiens) (UniProt P00533); test: Inhibition of EGFR assessed as residual activity at 1 uM after 80 mins by microplate scintillation counting
[23] = target: T1, Cyclin-dependent kinase 4/cyclin D1 (Homo sapiens); test: Inhibition of CDK4/Cyclin D1 assessed as residual activity at 1 uM after 80 mins by microplate scintillation counting; assay type: protein-complex assay
[24] = target: Aurora kinase C (Homo sapiens) (UniProt Q9UQB9); test: Inhibition of Aurora C assessed as residual activity at 10 uM after 80 mins by microplate scintillation counting
[25] = target: Serine/threonine-protein kinase Chk1 (Homo sapiens) (UniProt O14757); test: Inhibition of CHK1 assessed as residual activity at 1 uM after 80 mins by microplate scintillation counting
[26] = target: Tyrosine-protein kinase ABL1 (Homo sapiens) (UniProt P00519); test: Inhibition of ABL1 assessed as residual activity at 1 uM after 80 mins by microplate scintillation counting
[27] = target: Insulin-like growth factor 1 receptor (Homo sapiens) (UniProt P08069); test: Inhibition of IGF1R assessed as residual activity at 10 uM after 80 mins by microplate scintillation counting
[28] = target: Serine/threonine-protein kinase B-raf (Homo sapiens) (UniProt P15056); test: Inhibition of B-Raf assessed as residual activity at 10 uM after 80 mins by microplate scintillation counting
[29] = target: Serine/threonine-protein kinase B-raf (Homo sapiens) (UniProt P15056); test: Inhibition of B-Raf assessed as residual activity at 1 uM after 80 mins by microplate scintillation counting
[30] = target: Platelet-derived growth factor receptor alpha (Homo sapiens) (UniProt P16234); test: Inhibition of PDGFRalpha assessed as residual activity at 1 uM after 80 mins by microplate scintillation counting
[31] = target: Platelet-derived growth factor receptor alpha (Homo sapiens) (UniProt P16234); test: Inhibition of PDGFRalpha assessed as residual activity at 10 uM after 80 mins by microplate scintillation counting
[32] = target: Epidermal growth factor receptor (Homo sapiens) (UniProt P00533); test: Inhibition of EGFR assessed as residual activity at 10 uM after 80 mins by microplate scintillation counting
[33] = target: T4, Cyclin-dependent kinase 5/CDK5 activator 1 (Homo sapiens); test: Inhibition of CDK5/p35 assessed as residual activity at 1 uM after 80 mins by microplate scintillation counting; assay type: protein-complex assay
[34] = target: Cyclin-dependent kinase 1/cyclin B1 (Homo sapiens) (UniProt P06493+P14635); test: Inhibition of CDK1/Cyclin B1 assessed as residual activity at 10 uM after 80 mins by microplate scintillation counting; assay type: protein-complex assay
[35] = target: Proto-oncogene tyrosine-protein kinase receptor Ret (Homo sapiens) (UniProt P07949); test: Inhibition of RET assessed as residual activity at 10 uM after 80 mins by microplate scintillation counting; how it was run: as §1
[36] = target: Vascular endothelial growth factor receptor 2 (Homo sapiens) (UniProt P35968); test: Inhibition of VEGFR2 assessed as residual activity at 1 uM after 80 mins by microplate scintillation counting; how it was run: as §1
[37] = target: T3, Cyclin-dependent kinase 2/cyclin E1 (Homo sapiens); test: Inhibition of CDK2/Cyclin E assessed as residual activity at 1 uM after 80 mins by microplate scintillation counting; assay type: protein-complex assay

Chain of Tyrosine-protein kinase ABL1 (Homo sapiens) (P00519 whole entry): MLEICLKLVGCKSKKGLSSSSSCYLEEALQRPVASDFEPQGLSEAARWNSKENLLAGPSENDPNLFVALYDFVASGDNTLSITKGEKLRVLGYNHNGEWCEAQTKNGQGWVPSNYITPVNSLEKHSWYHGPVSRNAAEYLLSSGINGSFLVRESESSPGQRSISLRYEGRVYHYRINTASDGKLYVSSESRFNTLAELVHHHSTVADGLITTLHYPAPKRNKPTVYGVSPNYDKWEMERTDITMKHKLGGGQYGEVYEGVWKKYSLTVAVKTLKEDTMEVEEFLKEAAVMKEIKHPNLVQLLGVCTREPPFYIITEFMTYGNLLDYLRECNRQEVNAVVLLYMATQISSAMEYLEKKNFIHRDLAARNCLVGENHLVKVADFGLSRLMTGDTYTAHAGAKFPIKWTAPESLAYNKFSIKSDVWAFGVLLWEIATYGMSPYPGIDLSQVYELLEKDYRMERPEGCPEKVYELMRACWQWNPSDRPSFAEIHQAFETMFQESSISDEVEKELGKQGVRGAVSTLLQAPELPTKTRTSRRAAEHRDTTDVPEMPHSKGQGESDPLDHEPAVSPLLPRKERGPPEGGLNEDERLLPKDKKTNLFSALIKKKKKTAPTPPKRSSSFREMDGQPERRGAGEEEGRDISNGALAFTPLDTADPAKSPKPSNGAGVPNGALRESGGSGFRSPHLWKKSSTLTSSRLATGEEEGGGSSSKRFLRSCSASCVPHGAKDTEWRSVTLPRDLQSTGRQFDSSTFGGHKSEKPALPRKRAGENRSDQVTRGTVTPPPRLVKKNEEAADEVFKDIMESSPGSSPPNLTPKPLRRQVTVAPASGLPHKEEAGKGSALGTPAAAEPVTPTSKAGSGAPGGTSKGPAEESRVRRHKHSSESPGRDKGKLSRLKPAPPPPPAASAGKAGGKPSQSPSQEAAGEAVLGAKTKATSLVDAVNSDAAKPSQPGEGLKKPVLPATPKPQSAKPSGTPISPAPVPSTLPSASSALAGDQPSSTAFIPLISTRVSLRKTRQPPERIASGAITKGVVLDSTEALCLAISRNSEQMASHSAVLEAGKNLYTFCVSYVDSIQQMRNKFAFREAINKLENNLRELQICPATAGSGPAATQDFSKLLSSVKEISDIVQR
Chain of Epidermal growth factor receptor (Homo sapiens) (P00533 whole entry): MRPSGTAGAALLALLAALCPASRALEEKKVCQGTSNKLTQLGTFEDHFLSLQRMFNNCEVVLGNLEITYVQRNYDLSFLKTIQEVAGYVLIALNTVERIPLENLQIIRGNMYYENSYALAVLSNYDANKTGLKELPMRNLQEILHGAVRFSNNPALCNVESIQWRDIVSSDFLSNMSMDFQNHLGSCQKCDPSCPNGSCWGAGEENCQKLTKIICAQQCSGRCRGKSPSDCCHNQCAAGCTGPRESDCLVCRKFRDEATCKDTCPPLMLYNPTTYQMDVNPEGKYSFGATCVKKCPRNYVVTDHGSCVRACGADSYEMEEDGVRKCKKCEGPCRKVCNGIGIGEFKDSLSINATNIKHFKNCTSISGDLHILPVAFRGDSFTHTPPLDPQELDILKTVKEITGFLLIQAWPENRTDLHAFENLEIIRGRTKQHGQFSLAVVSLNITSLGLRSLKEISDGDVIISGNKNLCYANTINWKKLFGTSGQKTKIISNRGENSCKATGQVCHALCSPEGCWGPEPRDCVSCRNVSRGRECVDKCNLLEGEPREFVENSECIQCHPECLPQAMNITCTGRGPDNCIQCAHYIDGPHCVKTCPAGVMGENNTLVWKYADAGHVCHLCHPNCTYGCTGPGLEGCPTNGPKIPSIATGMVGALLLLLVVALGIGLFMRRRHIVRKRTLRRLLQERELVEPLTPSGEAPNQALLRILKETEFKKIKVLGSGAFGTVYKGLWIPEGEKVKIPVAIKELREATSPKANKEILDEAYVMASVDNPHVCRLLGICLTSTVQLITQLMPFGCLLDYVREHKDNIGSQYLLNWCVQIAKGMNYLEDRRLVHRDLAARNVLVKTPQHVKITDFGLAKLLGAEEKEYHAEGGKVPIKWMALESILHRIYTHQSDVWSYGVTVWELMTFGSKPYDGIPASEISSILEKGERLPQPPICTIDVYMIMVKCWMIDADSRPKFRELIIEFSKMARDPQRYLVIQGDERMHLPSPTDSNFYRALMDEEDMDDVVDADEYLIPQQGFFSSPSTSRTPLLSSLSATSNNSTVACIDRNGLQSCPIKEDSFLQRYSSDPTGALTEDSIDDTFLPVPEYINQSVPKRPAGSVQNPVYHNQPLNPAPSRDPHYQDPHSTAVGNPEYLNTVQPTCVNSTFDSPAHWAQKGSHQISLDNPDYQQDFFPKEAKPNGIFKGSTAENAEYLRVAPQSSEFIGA
Chain of Vascular endothelial growth factor receptor 3 (Homo sapiens) (P35916 whole entry): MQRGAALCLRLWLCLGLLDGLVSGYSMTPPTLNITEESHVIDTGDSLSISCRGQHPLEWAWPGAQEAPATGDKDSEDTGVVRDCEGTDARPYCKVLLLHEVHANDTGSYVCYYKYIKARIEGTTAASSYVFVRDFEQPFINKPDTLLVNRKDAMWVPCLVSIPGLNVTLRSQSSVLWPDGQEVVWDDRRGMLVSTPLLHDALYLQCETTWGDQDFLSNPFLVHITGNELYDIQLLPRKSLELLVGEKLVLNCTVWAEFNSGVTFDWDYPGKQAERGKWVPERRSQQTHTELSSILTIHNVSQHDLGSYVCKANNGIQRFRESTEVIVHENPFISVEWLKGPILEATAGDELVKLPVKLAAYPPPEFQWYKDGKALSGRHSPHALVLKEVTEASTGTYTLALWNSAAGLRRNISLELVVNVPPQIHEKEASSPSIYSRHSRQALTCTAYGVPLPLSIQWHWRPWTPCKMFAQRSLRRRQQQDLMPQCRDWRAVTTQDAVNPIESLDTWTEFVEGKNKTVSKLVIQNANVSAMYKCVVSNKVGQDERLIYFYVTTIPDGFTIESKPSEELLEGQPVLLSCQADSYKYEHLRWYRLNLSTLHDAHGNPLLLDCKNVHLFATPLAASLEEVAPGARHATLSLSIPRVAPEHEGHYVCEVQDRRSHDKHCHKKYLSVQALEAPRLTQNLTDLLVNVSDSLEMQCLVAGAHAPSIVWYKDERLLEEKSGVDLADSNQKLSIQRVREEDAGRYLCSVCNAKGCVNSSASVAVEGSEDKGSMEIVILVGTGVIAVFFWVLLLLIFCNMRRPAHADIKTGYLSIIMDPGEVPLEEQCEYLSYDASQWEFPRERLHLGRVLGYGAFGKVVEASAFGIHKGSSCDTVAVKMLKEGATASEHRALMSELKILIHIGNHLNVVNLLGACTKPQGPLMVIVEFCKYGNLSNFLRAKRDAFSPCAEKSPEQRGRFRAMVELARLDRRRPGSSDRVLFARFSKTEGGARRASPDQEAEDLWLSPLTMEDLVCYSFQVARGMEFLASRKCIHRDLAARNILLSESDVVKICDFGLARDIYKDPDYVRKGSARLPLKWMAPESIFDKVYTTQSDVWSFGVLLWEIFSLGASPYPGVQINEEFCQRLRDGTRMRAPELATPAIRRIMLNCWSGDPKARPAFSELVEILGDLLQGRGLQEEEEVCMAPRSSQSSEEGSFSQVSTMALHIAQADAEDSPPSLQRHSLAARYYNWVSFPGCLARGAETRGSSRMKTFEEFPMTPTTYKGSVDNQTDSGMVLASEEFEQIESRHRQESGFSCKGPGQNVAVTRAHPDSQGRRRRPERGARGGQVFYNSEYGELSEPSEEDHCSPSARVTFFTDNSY
T2 sequence (P49841 whole entry, looked up): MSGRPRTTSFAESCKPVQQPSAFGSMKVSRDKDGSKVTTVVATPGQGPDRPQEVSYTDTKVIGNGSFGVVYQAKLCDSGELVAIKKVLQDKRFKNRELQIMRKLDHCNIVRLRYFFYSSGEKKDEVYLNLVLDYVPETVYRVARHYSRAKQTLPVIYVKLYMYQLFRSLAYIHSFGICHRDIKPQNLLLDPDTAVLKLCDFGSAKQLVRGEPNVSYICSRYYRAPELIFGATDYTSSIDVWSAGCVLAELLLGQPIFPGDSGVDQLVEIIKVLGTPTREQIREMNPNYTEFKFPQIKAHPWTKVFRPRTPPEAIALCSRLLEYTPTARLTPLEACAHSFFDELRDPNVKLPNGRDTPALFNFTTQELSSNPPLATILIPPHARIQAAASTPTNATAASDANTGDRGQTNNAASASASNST
Chain of Serine/threonine-protein kinase B-raf (Homo sapiens) (P15056 whole entry): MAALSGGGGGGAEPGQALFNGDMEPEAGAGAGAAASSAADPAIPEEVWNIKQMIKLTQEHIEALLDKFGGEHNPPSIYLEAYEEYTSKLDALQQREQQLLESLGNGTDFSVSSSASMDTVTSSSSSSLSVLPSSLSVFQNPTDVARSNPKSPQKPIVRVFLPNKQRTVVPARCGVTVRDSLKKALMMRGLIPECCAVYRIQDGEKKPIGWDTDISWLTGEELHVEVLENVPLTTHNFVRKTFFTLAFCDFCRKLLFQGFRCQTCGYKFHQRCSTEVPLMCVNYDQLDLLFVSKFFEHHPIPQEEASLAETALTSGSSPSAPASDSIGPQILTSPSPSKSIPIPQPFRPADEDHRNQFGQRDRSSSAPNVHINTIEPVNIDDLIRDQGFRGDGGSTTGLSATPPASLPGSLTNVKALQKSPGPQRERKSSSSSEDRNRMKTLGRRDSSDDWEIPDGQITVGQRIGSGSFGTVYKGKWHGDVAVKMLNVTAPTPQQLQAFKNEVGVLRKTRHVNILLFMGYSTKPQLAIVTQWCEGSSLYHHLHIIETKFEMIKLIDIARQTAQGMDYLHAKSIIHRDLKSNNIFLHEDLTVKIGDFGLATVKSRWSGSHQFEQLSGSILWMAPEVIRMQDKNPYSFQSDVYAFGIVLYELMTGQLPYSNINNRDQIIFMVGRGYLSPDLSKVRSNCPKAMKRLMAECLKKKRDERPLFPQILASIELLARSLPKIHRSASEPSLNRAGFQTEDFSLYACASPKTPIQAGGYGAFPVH

Activity [1]: 73%
Activity [2]: 18%
Activity [3]: 48%
Activity [4]: 78%
Activity [5]: 99%
Activity [6]: 98%
Activity [7]: < 50%
Activity [8]: 27%
Activity [9]: 20%
Activity [10]: 271%
Activity [11]: 37%
Activity [12]: 11%
Activity [13]: 14%
Activity [14]: 6%
Activity [15]: 53%
Activity [16]: 31%
Activity [17]: 16%
Activity [18]: 40%
Activity [19]: 99%
Activity [20]: 26%
Activity [21]: 88%
Activity [22]: 99%
Activity [23]: 64%
Activity [24]: 92%
Activity [25]: 106%
Activity [26]: 88%
Activity [27]: 103%
Activity [28]: 106%
Activity [29]: 103%
Activity [30]: 94%
Activity [31]: 31%
Activity [32]: 43%
Activity [33]: 53%
Activity [34]: 23%
Activity [35]: 58%
Activity [36]: 100%
Activity [37]: 63%
SMILES: CN1CCN(c2ccc(NC(=O)c3ccc4c(c3)/C(=C3/Nc5ccccc5C3=O)C(=O)N4)cc2)CC1
